# Assay results collected from several papers.
# Target: Tyrosine-protein kinase Mer (MERTK, Homo sapiens, UniProt Q12866)
# Residues used in one study (Q12866 21-999): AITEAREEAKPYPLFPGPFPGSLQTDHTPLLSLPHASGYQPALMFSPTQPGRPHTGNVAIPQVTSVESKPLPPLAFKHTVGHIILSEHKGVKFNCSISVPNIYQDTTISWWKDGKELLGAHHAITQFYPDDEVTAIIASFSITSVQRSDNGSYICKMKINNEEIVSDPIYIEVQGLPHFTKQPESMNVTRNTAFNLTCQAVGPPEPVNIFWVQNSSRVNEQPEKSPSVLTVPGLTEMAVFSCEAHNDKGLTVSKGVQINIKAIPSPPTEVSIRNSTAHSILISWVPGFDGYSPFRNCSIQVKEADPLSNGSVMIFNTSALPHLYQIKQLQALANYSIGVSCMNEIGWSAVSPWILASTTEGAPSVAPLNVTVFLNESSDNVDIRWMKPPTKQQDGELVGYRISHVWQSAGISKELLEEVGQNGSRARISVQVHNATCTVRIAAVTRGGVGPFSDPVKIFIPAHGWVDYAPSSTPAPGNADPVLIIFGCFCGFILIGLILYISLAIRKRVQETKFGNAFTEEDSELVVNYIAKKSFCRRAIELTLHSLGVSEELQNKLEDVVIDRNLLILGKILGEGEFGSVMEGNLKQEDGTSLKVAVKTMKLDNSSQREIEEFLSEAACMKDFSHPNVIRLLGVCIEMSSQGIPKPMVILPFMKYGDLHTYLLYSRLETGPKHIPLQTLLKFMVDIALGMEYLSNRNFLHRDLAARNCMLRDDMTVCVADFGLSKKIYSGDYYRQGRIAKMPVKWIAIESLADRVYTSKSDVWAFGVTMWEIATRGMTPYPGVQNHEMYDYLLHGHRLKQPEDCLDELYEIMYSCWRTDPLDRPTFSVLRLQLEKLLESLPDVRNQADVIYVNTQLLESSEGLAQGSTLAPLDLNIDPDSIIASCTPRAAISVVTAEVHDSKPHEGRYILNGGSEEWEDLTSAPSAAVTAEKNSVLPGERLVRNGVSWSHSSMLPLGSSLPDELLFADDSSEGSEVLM
SMILES,assay,setting,endpoint,value
Cn1c2c(c3ccc(Cl)c(Cl)c31)C(C#N)C1(CCCC1)NC2=O (stereo not drawn),"thermal stability, DSF",10 µM,ΔTm,-0.5 °C
Cc1c[nH]c2nccc(Oc3c(F)cc(Nc4cc(Cl)nc(N)n4)cc3F)c12,"cell-free assay, competition with immobilised ligand",0.1 µM,remaining binding,100%
CN1CCC2(CC1)NC(=O)c1c(c3ccc(Cl)c(Cl)c3n1C)C2C#N (racemic),"thermal stability, DSF",10 µM,ΔTm,-0.4 °C
O=C(Nc1cnn(-c2csc(C(=O)NC3COC3)c2)c1)Nc1ccccc1Cl,"enzyme activity, inhibitor",5 µM,remaining activity,92.7%
N#CCCc1ccc2c(c1)-c1[nH]c3ccc([N+](=O)[O-])cc3c1CC(=O)N2,cell-free assay,0.5 µM,remaining signal,77.5%
COc1cc2ncnc(Nc3ccc(Oc4ccccc4)c(C)c3C)c2cc1OC,"enzyme activity, inhibitor",1 µM,inhibition,28%
CO[C@H]1CC[C@H](CNc2ccc(S(=O)(=O)NC(=O)c3ccc(N4CCN(CC5=C(c6ccc(Cl)cc6)CC(C)(C)CC5)CC4)cc3Oc3cnc4[nH]ccc4c3)cc2[N+](=O)[O-])CC1,"cell-free assay, competition with immobilised ligand",1 µM,remaining binding,85%
CNC(=O)c1cc(Oc2ccc(NC(=O)Nc3ccc(Cl)c(C(F)(F)F)c3)cc2)ccn1,"enzyme activity, inhibitor",10 µM,inhibition,82%
Cn1nc(C(F)(F)F)cc1-c1cnc(N2CCc3cc(S(=O)(=O)Nc4c(F)cc(Cl)cc4F)cc(N4CCCC4=O)c32)nc1,"cell-free assay, competition with immobilised ligand",1 µM,remaining binding,100%
Nc1ncnc2occ(-c3ccc(NC(=O)Nc4cc(C(F)(F)F)ccc4F)cc3)c12,cell-free assay,20 µM,remaining signal,0.25%
CC(C)(C)c1nc(-c2cccc(NS(=O)(=O)c3c(F)cccc3F)c2F)c(-c2ccnc(N)n2)s1,"enzyme activity, inhibitor, radiometric",1 µM,remaining activity,115%
Cc1nccc(COC(=O)N2C[C@@H]3[C@@H](CNC(=O)c4ccc5[nH]nnc5c4)[C@@H]3C2)n1,"cell-free assay, competition with immobilised ligand",1 µM,remaining binding,100%
Cc1ccc(NC(=O)c2ccc(C)c(C(F)(F)F)c2)cc1C#Cc1nn(C2CCC(O)CC2)c2ncnc(N)c12 (stereo not drawn),cell-free assay,10 µM,remaining signal,0%
Cc1ccc(Nc2nccc(N(C)c3ccc4c(C)n(C)nc4c3)n2)cc1S(N)(=O)=O,"enzyme activity, inhibitor",10 µM,inhibition,87%
CCCCN(CCCC)C(=O)CN1C[C@@H](c2cc(OC)c3c(c2)OCO3)[C@H](C(=O)O)[C@H]1CC(C)(C)CCC,"cell-free assay, competition with immobilised ligand",1 µM,remaining binding,100%
CCN(CC)CCNC(=O)c1c(C)[nH]c(/C=C2\C(=O)Nc3ccc(F)cc32)c1C,"enzyme activity, inhibitor",10 µM,inhibition,98%
O=C1Nc2ccc(Cl)cc2C1=Cc1cc(Cl)c(O)c(Cl)c1,cell-free assay,0.5 µM,remaining signal,88.4%
Cn1c2c(Cl)c(Cl)ccc2c2cn[nH]c(=O)c21,"thermal stability, DSF",10 µM,ΔTm,-0.5 °C
CNC(=O)c1cc2c(Oc3ccc(NC(=O)C4(C(=O)Nc5ccc(F)cc5)CC4)cc3)ccnc2cc1OC,"enzyme activity, inhibitor, radiometric",1 µM,inhibition,99%
CNCc1ccccc1-c1csc([C@@H](C)Nc2nc(C)nc3cc(OC)c(OC)cc23)c1,"cell-free assay, competition with immobilised ligand",1 µM,remaining binding,61%
Cc1cc(NC(=O)c2cccc3cc(-c4cccc5[nH]nc(N)c45)ccc23)ccc1F,"enzyme activity, inhibitor",0.1 µM,activity vs control,96%
O=C(NS(=O)(=O)c1ccc(NCC2CCOCC2)c([N+](=O)[O-])c1)c1ccc(N2CCN(Cc3ccc(C(F)(F)F)cc3-c3ccc(Cl)cc3)CC2)cc1Oc1cnc2[nH]ccc2c1,"cell-free assay, competition with immobilised ligand",1 µM,remaining binding,100%
O=c1cc(-c2cccc3c2Sc2ccccc2S3)oc(N2CCOCC2)c1,"enzyme activity, inhibitor",0.5 µM,remaining activity,97%
CC1(C)NC(=O)c2[nH]c3c(Cl)c(Cl)ccc3c2C1C#N (stereo not drawn),"thermal stability, DSF",10 µM,ΔTm,-1.1 °C
CCCS(=O)(=O)Nc1ccc(F)c(C(=O)c2c[nH]c3ncc(-c4ccc(Cl)cc4)cc23)c1F,"enzyme activity, inhibitor",1 µM,inhibition,< 10%
Cn1c2c(c3ccc(Cl)c(Cl)c31)C(C#N)C(C)(C)NC2=O (stereo not drawn),"thermal stability, DSF",10 µM,ΔTm,-0.9 °C
O=C(Nc1cnn(-c2csc(C(=O)NC3COC3)c2)c1)Nc1c(F)cccc1Cl,"enzyme activity, inhibitor",5 µM,remaining activity,77.1%
Cn1c2c(c3ccc(Cl)c(Cl)c31)C(C#N)C1(CCNCC1)NC2=O (racemic),"thermal stability, DSF",10 µM,ΔTm,0.5 °C
CN1CC(Oc2cnc(C#N)cc2-c2ccn3nc(NC(=O)C4CC4)cc3c2)C1,"enzyme activity, inhibitor",1 µM,inhibition,0%
COc1ccc2c(O[C@@H]3C[C@H]4C(=O)N[C@]5(C(=O)O)CC5/C=C\CCCCC[C@H](NC(=O)OC5CCCC5)C(=O)N4C3)cc(-c3csc(NC(=O)C(C)C)n3)nc2c1C (stereo partly drawn),"cell-free assay, competition with immobilised ligand",1 µM,remaining binding,70%
